Measured values from ChEMBL document CHEMBL3045565, “Microwave synthesis, characterization and bio-efficacy evaluation of novel chalcone based 6-carbethoxy-2-cyclohexen-1-one and 2H-indazol-3-ol derivatives” (Eur J Med Chem, 2013).
Converted amounts (≈) assume the structure as drawn.

How the values were obtained:
Type in all cases: functional
[1] = test system: Xanthomonas oryzae; assay: Antibacterial activity against Xanthomonas oryzae ITCC B-47 assessed as as growth inhibition at 100 ug/disk after 24 hr by disk diffusion method; settings: ITCC B-47, 24 h, read-out: DIZ
[2] = test system: Dickeya chrysanthemi; assay: Antibacterial activity against Erwinia chrysanthemi ITCC B-40 assessed as as growth inhibition at 100 ug/disk after 24 hr by disk diffusion method; settings: ITCC B-40, 24 h, read-out: DIZ
Procedure, shortened: (§1)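 Disk diffusion on nutrient agar. Strains kept on NA slants at 37 °C and subcultured in nutrient broth before testing. A log-phase culture was spread on solidified medium, and sterile disks were loaded with compound from DMSO stock. DMSO served as control, with commercial antibiotics for reference. Plates ran 24 h at 37 °C, and inhibition zones (mm) were read in quadruplicate.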

[3] = test system: Rhizoctonia solani; assay: Antifungal activity against Rhizoctonia solani ITCC 5563 by food poisoning method
Procedure, shortened: (§2)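 Poisoned food technique on PDA at several concentrations. A 5 mm mycelial plug from the growing edge of a 2-week-old colony was placed inoculum-side down at the plate centre. Plates incubated at 27 °C until control growth was nearly complete. Colony diameter measured, percent inhibition calculated against control, LC50 derived. Four replicates per treatment.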

[4] = test system: Athelia rolfsii; assay: Antifungal activity against Athelia rolfsii ITCC 6181 by food poisoning method; settings: Agroathelia rolfsii; procedure, shortened: as §2
[5] = test system: Radical scavenging activity; assay: Antioxidant activity assessed as DPPH free radical scavenging activity at 400 ug/mL after 20 min by UV-Vis spectrophotometric analysis
Procedure, shortened: (§3)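 DPPH radical scavenging: samples were held at room temperature for 20 min in the dark, and absorbance was read at 517 nm. The control contained DMSO without compound, and methanol was used for baseline correction. Scavenging percentage was calculated from the absorbances.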

[6] = test system: Radical scavenging activity; assay: Antioxidant activity assessed as DPPH free radical scavenging activity at 500 ug/mL after 20 min by UV-Vis spectrophotometric analysis; procedure, shortened: as §3
[7] = test system: Radical scavenging activity; assay: Antioxidant activity assessed as DPPH free radical scavenging activity at 300 ug/mL after 20 min by UV-Vis spectrophotometric analysis; procedure, shortened: as §3
[8] = test system: Radical scavenging activity; assay: Antioxidant activity assessed as DPPH free radical scavenging activity at 100 ug/mL after 20 min by UV-Vis spectrophotometric analysis; procedure, shortened: as §3
[9] = test system: Radical scavenging activity; assay: Antioxidant activity assessed as DPPH free radical scavenging activity at 200 ug/mL after 20 min by UV-Vis spectrophotometric analysis; procedure, shortened: as §3
[10] = test system: Radical scavenging activity; assay: Antioxidant activity assessed as DPPH free radical scavenging activity at 60 ug/mL after 20 min by UV-Vis spectrophotometric analysis; procedure, shortened: as §3
[11] = test system: Radical scavenging activity; assay: Antioxidant activity assessed as DPPH free radical scavenging activity at 80 ug/mL after 20 min by UV-Vis spectrophotometric analysis; procedure, shortened: as §3
[12] = test system: Radical scavenging activity; assay: Antioxidant activity assessed as DPPH free radical scavenging activity at 40 ug/mL after 20 min by UV-Vis spectrophotometric analysis; procedure, shortened: as §3
[13] = test system: Radical scavenging activity; assay: Antioxidant activity assessed as DPPH free radical scavenging activity at 20 ug/mL after 20 min by UV-Vis spectrophotometric analysis; procedure, shortened: as §3
[14] = test system: Radical scavenging activity; assay: Antioxidant activity assessed as DPPH free radical scavenging activity at 10 ug/mL after 20 min by UV-Vis spectrophotometric analysis; procedure, shortened: as §3
[15] = test system: Radical scavenging activity; assay: Antioxidant activity assessed as DPPH free radical scavenging activity after 20 min by UV-Vis spectrophotometric analysis; parameters: concentration or dose not given beside the values; procedure, shortened: as §3
[16] = test system: Pseudomonas aeruginosa; assay: Antibacterial activity against Pseudomonas aeruginosa MTCC 2581 assessed as growth inhibition at 100 ug/disk after 24 hr by disk diffusion method; settings: MTCC 2581, 24 h, read-out: DIZ; procedure, shortened: as §1
[17] = test system: Staphylococcus aureus; assay: Antibacterial activity against Staphylococcus aureus MTCC 3160 assessed as growth inhibition at 100 ug/disk after 24 hr by disk diffusion method; settings: MTCC 3160, 24 h, read-out: DIZ; procedure, shortened: as §1
[18] = test system: Klebsiella pneumoniae; assay: Antibacterial activity against Klebsiella pneumoniae MTCC 7028 assessed as growth inhibition at 100 ug/disk after 24 hr by disk diffusion method; settings: MTCC 7028, 24 h, read-out: DIZ; procedure, shortened: as §1
[19] = test system: Bacillus pumilus; assay: Antibacterial activity against Bacillus pumilus MTCC 2466 assessed as growth inhibition at 100 ug/disk after 24 hr by disk diffusion method; settings: MTCC 2466, 24 h, read-out: DIZ; procedure, shortened: as §1
[20] = test system: Bacillus thuringiensis; assay: Antibacterial activity against Bacillus thuringiensis MTCC 6941 assessed as growth inhibition at 100 ug/disk after 24 hr by disk diffusion method; settings: MTCC 6941, 24 h, read-out: DIZ; procedure, shortened: as §1

SMILES | zone of inhibition at 100 µg/disc [1] [mm] | zone of inhibition at 100 µg/disc [2] [mm] | LC50 [3] [µg/mL] | LC50 [4] [µg/mL] | Activity [15] [%] | zone of inhibition at 100 µg/disc [16] [mm] | zone of inhibition at 100 µg/disc [17] [mm] | zone of inhibition at 100 µg/disc [18] [mm] | zone of inhibition at 100 µg/disc [19] [mm] | zone of inhibition at 100 µg/disc [20] [mm] | other results
COc1ccc(C2CC(c3ccc4c(c3)OCO4)=Cc3n[nH]c(O)c32)cc1 (configuration not stated) | 0 | 0 | 643 (≈ 1770 µM) | 897 (≈ 2480 µM) | 56.1 | 0 | 0 | 0 | 0 | 0 | Activity [5]: 89.9%; Activity [6]: 90.1%; Activity [7]: 89.8%; Activity [8]: 90.7%; Activity [9]: 91.9%; Activity [10]: 84.2%; Activity [11]: 89.5%; Activity [12]: 56.1%; Activity [13]: 30.4%; Activity [14]: 19%; IC50 [15]: 25.2 µg/mL (≈ 69.5 µM)
CCOC(=O)C1C(=O)C=C(c2ccc(C)cc2)CC1c1cc(OC)c(OC)c(OC)c1 (configuration not stated) | 0 | 0 | 118 (≈ 278 µM) | 345 (≈ 813 µM) | 4.52 | 0 | 0 | 0 | 0 | 0 | 
CCOC(=O)C1C(=O)C=C(c2ccccc2)CC1c1ccccc1 (configuration not stated) | 0 | 0 | 207 (≈ 646 µM) | 304 (≈ 949 µM) | 3.33 | 0 | 0 | 10 | 0 | 0 | 
CCOC(=O)C1C(=O)C=C(c2ccc(C)cc2)CC1c1ccc(C)cc1 (configuration not stated) | 0 | 0 | 231 (≈ 663 µM) | 321 (≈ 921 µM) | 3.54 | 10 | 0 | 5 | 0 | 0 | 
CCOC(=O)C1C(=O)C=C(c2ccccc2)CC1c1ccc(OC)c(OC)c1 (configuration not stated) | 0 | 0 | 198 (≈ 520 µM) | 323 (≈ 849 µM) | 4.23 | 5 | 0 | 0 | 0 | 0 | 
CCOC(=O)C1C(=O)C=C(c2ccc(C)cc2)CC1c1ccc(OC)c(OC)c1 (configuration not stated) | 0 | 0 | 189 (≈ 479 µM) | 317 (≈ 804 µM) | 7.38 | 0 | 0 | 0 | 0 | 0 | 
CCOC(=O)C1C(=O)C=C(c2ccc([N+](=O)[O-])cc2)CC1c1ccc2c(c1)OCO2 (configuration not stated) | 0 | 10 | 29 (≈ 70.8 µM) | 4310 (≈ 10500 µM) | 3.6 | 0 | 0 | 0 | 0 | 0 | 
CCOC(=O)C1C(=O)C=C(c2ccc(Cl)c(Cl)c2)CC1c1ccc(OC)cc1 (configuration not stated) | 0 | 0 | 1040 (≈ 2490 µM) | 6110 (≈ 14600 µM) | 2.92 | 0 | 0 | 0 | 0 | 0 | 
CCOC(=O)C1C(=O)C=C(c2ccc3c(c2)OCO3)CC1c1ccc(OC)cc1 (configuration not stated) | 0 | 0 | 396 (≈ 1000 µM) | 380 (≈ 963 µM) | 4.26 | 0 | 0 | 0 | 0 | 0 | 
COc1ccc(/C=C/C(=O)c2ccc(C)cc2)cc1OC | 0 | 0 | 107 (≈ 379 µM) | 587 (≈ 2080 µM) | 0.71 | 0 | 0 | 0 | 0 | 0 | 
Cc1ccc(/C=C/C(=O)c2ccc(C)cc2)cc1 [4,4'-DIMETHYLCHALCONE] | 0 | 0 | 635 (≈ 2690 µM) | 549 (≈ 2320 µM) | 1.19 | 0 | 0 | 0 | 0 | 0 | 
CCOC(=O)C1C(=O)C=C(c2ccccc2)CC1c1ccc(C)cc1 (configuration not stated) | 0 | 0 | 233 (≈ 697 µM) | 316 (≈ 945 µM) | 4.17 | 0 | 0 | 5 | 0 | 0 | 
CCOC(=O)C1C(=O)C=C(c2ccc(F)cc2)CC1c1ccccc1 (configuration not stated) | 0 | 10 | 35 (≈ 103 µM) | 319 (≈ 943 µM) | 3.86 | 0 | 0 | 10 | 0 | 0 | 
CCOC(=O)C1C(=O)C=C(c2ccccc2)CC1c1cc(OC)c(OC)c(OC)c1 (configuration not stated) | 0 | 0 | 139 (≈ 339 µM) | 365 (≈ 889 µM) | 1.69 | 0 | 0 | 0 | 0 | 0 | 
CCOC(=O)C1C(=O)C=C(c2ccc(OC)cc2)CC1c1ccc(OC)c(OC)c1 (configuration not stated) | 0 | 0 | 34 (≈ 82.8 µM) | 315 (≈ 767 µM) | 4.71 | 0 | 0 | 0 | 0 | 0 | 
CCCCC(O)(Cn1cncn1)c1ccc(Cl)cc1Cl (configuration not stated) [HEXACONAZOLE] |  |  | 1.12 (≈ 3.56 µM) | 1.27 (≈ 4.04 µM) |  |  |  |  |  |  | 
O=C(/C=C/c1ccccc1)c1ccccc1 [CHALCONE] | 0 | 10 | 2.49 (≈ 12 µM) | 674 (≈ 3240 µM) | 9.11 | 10 | 5 | 0 | 0 | 0 | 
CCOC(=O)C1C(=O)C=C(c2ccc(OC)c(OC)c2)CC1c1ccc(OC)cc1 (configuration not stated) | 0 | 10 |  | 504 (≈ 1230 µM) | 11.3 | 0 | 0 | 0 | 0 | 0 | 
CCOC(=O)C1C(=O)C=C(c2ccc(F)cc2)CC1c1cccc([N+](=O)[O-])c1 (configuration not stated) | 0 | 10 | 157 (≈ 410 µM) | 285 (≈ 743 µM) | 4.23 | 0 | 0 | 0 | 0 | 0 | 
